Assay outcomes (PubChem BioAssay)
Hits are enriched below; roughly 2.5% of the tested compounds scored in any of these assays.
SR-BI HDL uptake = blocks mouse SR-BI lipid uptake from DiI-HDL; AID 488896; Q61009; ldlA[mSR-BI] CHO cells, DiI-HDL uptake fluorescence, 3 h; actives 0.96% (n = 320,000); inhibition, % at 12.5 µM;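 active = mean replicate inhibition of at least 70% and a set share of replicates each scoring 70 or more; inconclusive = meets just one of the two criteria; inactive = fails both criteria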;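 also: 0% = median of neutral control wells and 100% = median of positive control wells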
SR-BI DiI-HDL act = SR-BI HDL lipid transfer activation; AID 504775; activation, % at 12.5 µM; actives 0.096% (n = 320,000); CHO ldlA[mSR-BI] cells, DiI-HDL uptake fluorescence, 3 h; 100 = double the neutral-control signal;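 active = mean replicate activation of at least 60% and every replicate at or above 60%; inconclusive = mean or all-replicate condition met, but not both; inactive = mean below 60% and not all replicates reaching 60%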;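 also: 0% = median plate neutral-control signal and 100% = twice that signal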
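Assay system: LDL receptor-deficient CHO ldlA cells overexpressing murine SR-BI / Medium: BSA-supplemented, HEPES-buffered Ham's F12, pH 7.4 / Probe or stimulus: DiI-labelled HDL at 10 µg/mL final / Timing: compound with DiI-HDL co-incubation, 3 h at 37 °C / Technique: bottom-read cell fluorescence after medium removal, ex 550/em 595 nm / Measure: HDL uptake via cellular fluorescence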
Dyrk1A ADPGlo = inhibitors of rat Dyrk1A kinase; inhibition, % at 12.5 µM; Q63470; actives 0.43% (n = 310,000); AID 504441; ADP-Glo luminescence, NFATc1 peptide;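 also: plate controls were vehicle with enzyme for no effect and no enzyme for full effect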
NSD2 inh = blocks human histone methyltransferase NSD2. AID 743445. inhibition, % at 12.5 µM. actives 0.54% (n = 310,000). NSD2 peptide methylation, AlphaScreen, 120 min
dFosB act-1 = mouse delta FosB homodimer activation; actives 0.99% (n = 340,000); P13346; activation, % at 25 µM; purified delta FosB, TAMRA-CDK5 oligo fluorescence polarization; percent of positive-control signal above neutral wells; AID 493131;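 active = mean activation above about 17%, with every replicate also reaching it, limit read from the data, passing the limit was not always enough; inconclusive = only one of the two conditions met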
CDK5 p35 inh = blocks human CDK5/p35 kinase activity | actives 0.01% (n = 330,000) | AID 488839 | inhibition, % at 10 µM | Recombinant CDK5/p35, ADP-Glo luminescence, 60 min | Q00535+Q15078;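 active = highest replicate inhibition of at least 50% and at least 75% of replicates reaching 50%; inconclusive = only one of the two criteria met; inactive = both criteria failed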;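 also: plate controls were DMSO neutral control for no effect and GW8510 at 10 µM for full effect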
dFosB act-2 = delta FosB (mouse) homodimer activation; activation, % at 24.9 µM; purified delta FosB, TAMRA-CDK5 oligo fluorescence polarization; normalised: neutral wells 0, positive control 100; shares compounds with dFosB act-1; 2,400 tested, under 10 active; AID 588690;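 active = highest replicate activation at or above 34% and every replicate reaching that threshold; inconclusive = meets only one of the two criteria; inactive = meets neither criterion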;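 also: higher polarization means more probe DNA bound by delta FosB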
The depositor's hits bear a star; ? = inconclusive; nt = not tested or not shown. Rule as the data show it, unless noted: active = inhibition above about 50%; inactive = the rest.

SMILES	SR-BI HDL uptake	SR-BI DiI-HDL act	Dyrk1A ADPGlo	NSD2 inh	dFosB act-1	CDK5 p35 inh	dFosB act-2
CSc1cccc(NC(=O)NCc2cccc(CNC(=O)Nc3cccc(SC)c3)c2)c1	nt	nt	-4	-1	25*	-1	5
Cc1ccc(C(=O)CCC(=O)NNC(=O)c2ccccc2O)cc1	2	-2	5	-2	23*	0	-1
O=C(CSc1ncccn1)NC(=O)NC1CCCC1	nt	nt	nt	0	nt	nt	nt
Nc1nc(CN2CCc3ccccc3C2)nc(Nc2ccccc2)n1	7	-7	2	nt	27*	1	8
CCOC(=O)c1c(-c2ccc(Cl)cc2)csc1/N=C/C1C(=O)CC(C)(C)CC1=O	nt	nt	nt	0	nt	nt	nt
COc1ccc(NC(=O)CCCn2c(=O)c3sccc3n(Cc3ccc(C)cc3)c2=O)cc1	4	-4	-6	-4	29*	0	-1
O=C1COc2ccc(C(=O)COC(=O)/C=C/c3cccc(F)c3)cc2N1	7	-7	-2	nt	80*	0	4
O=C(Nc1ccccc1F)c1csc(COCCO)n1	nt	nt	nt	-3	nt	nt	nt
CC1CC(C)CN(S(=O)(=O)c2ccc(C(=O)Nc3sccc3C(N)=O)cc2)C1 (stereo unspecified)	-6	6	-2	nt	29*	1	2
COc1cc(NC(C)=O)ccc1NC(=O)c1cc2ccccc2o1	5	-5	12	-1	3	1	nt
Cc1cc(NC(=O)c2cc(-c3cccs3)on2)no1	-7	7	-13	0	-2	1	nt
CC(C)=CCC/C(C)=C/CNC(=O)C[C@H]1C[C@H](C(=O)N2CCOCC2)[C@@]2(CCC3CCCC3)c3[nH]c4cc(-c5ccco5)ccc4c3CCN2C1=O	-2	2	nt	nt	-7	0	nt
O=C1c2ccccc2C(=O)N1C1C=CC=CC=C1	nt	nt	nt	-3	nt	nt	nt
O=C(N/N=C/c1ccccc1)c1ccco1	-14	14	-7	-2	-5	1	nt
O=C(NCCNC(=O)c1cc(OCC(F)(F)F)ccc1OCC(F)(F)F)Nc1ccc(OC(F)(F)F)cc1	28	-28	3	3	38*	0	-4
Cc1ccc(NC(=O)Nc2ccc(Cl)cc2)c(Br)c1	19	-19	-2	-3	3	-2	nt
O=C(Nc1nc2ccccc2s1)c1cccc(S(=O)(=O)N2CCc3ccccc32)c1	68	-68	9	-1	34*	-2	1
CN(C)c1nc(NCc2ccccc2)nc(N/N=C/c2cccc(Br)c2)n1	16	-16	-3	nt	57*	0	4
CC(OC(=O)c1cnc(Cl)c(Cl)c1)C(=O)NCc1ccccc1 (stereo unspecified)	-1	1	-1	0	2	1	nt
CCc1nnc(NC(=O)CSc2nc(N)c(NC(=O)c3ccc(OC)cc3)c(=O)[nH]2)s1	1	-1	-7	nt	48*	1	-4
C#CCOc1nc(Nc2cccc([N+](=O)[O-])c2)nc(OCC#C)n1	57	-57	4	33	29*	-2	2
Cc1cc(C)c(C)c(S(=O)(=O)N2CCC(C(=O)N3CCCC3)CC2)c1C	7	-7	nt	1	-8	0	nt
CC(=O)Nc1ccc(/C(C)=N/NC(=O)c2ccc(COc3ccccc3Cl)o2)cc1	53	-53	10	-2	31*	-7	-2
COc1ccc(C(=O)N/C(=C\c2cccs2)C(=O)N2CCN(C)CC2)cc1OC	14	-14	9	-2	-3	2	nt
CC(C)C[C@H](NC1(C(=O)NCCc2c[nH]c3ccccc23)CCN(C)CC1)C(=O)NCCCc1ccccc1	nt	nt	nt	3	nt	nt	nt
Cc1cc(NC(=O)CSc2nnc(COc3cccc(C)c3C)n2C)no1	21	-21	7	-6	21*	4	3
O=C(COC(=O)CNC(=O)c1ccc(Cl)c([N+](=O)[O-])c1)NNC(=O)c1cccs1	-7	7	5	0	-6	0	nt
